The values below come from ChEMBL document CHEMBL3525913, “Metabolism-dependent inhibition of CYP3A4 by lapatinib: evidence for formation of a metabolic intermediate complex with a nitroso/oxime metabolite formed via a nitrone intermediate” (Drug Metab Dispos, 2013).

Data set [1] has as its target Cytochrome P450 3A4 (Homo sapiens, UniProt P08684). Kind of data set: Activity of recombinant CYP3A4 (unknown origin) assessed as compound formation treated with lapatinib at 50 uM by LC/MS/MS analysis. The data set is classed as ADME. The settings on record: recombinant enzyme. The gist of the method: (§1)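 Lapatinib 50 μM (added in DMSO) incubated 30 min at 37°C in 100 mM potassium phosphate pH 7.4 with HLM 1 mg/mL or recombinant CYP3A4+b5 / CYP3A5+b5 100 pmol/mL. Reaction started with NADPH 1 mM. Protein re-isolated by ultracentrifugation (100,000 x g, 4°C, 60 min), washed (KCl/EDTA), resuspended in phosphate buffer, ±2 mM ferricyanide 10 min 37°C, quenched with acetonitrile, then high-resolution LC/MS profiling.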

Data set [2] has as its system Liver microsome. Kind of data set: Drug level in human liver microsomes treated with lapatinib at 50 uM by LC/MS/MS analysis. The class given is ADME. The method, boiled down: as §1
Background: Liver microsomes are vesicles of endoplasmic reticulum, rich in cytochrome P450 enzymes.

Data set [3] in a line: Retention time of the compound by LC/MS/MS analysis relative to lapatinib. The data set is classed as physicochemical. The method, boiled down:
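Phenyl UPLC column (1.7 μm, 2.1 x 100 mm), 0.1% formic acid in water/acetonitrile, 0.4 mL/min. Gradient: 10% organic for 1 min, to 90% over 13 min, held 0.5 min. Detection by accurate-mass MS. Retention times expressed relative to lapatinib.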

In data set [4] the target is Cytochrome P450 3A5 (Homo sapiens, UniProt P20815). The experiment in a line: Activity of recombinant CYP3A5 (unknown origin) assessed as compound formation treated with lapatinib at 50 uM by LC/MS/MS analysis. The class given is ADME. To be noted: recombinant enzyme. The method, boiled down: as §1
Cytochrome P450 3A5, sequence (P20815 whole entry): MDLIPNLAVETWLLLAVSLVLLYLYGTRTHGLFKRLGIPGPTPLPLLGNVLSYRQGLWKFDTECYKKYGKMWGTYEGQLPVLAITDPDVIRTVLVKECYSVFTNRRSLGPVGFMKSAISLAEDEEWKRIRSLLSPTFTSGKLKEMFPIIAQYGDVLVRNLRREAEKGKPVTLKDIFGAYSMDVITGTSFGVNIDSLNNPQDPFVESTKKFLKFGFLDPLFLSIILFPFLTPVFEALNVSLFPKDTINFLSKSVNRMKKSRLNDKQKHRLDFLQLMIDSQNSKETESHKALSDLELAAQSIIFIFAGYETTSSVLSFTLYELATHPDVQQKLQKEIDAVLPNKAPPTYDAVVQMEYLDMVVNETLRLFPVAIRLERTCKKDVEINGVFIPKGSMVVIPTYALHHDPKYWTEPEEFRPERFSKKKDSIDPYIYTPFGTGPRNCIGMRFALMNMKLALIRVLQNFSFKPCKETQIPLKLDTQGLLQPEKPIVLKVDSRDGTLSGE

Cytochrome P450 3A4, sequence (P08684 whole entry): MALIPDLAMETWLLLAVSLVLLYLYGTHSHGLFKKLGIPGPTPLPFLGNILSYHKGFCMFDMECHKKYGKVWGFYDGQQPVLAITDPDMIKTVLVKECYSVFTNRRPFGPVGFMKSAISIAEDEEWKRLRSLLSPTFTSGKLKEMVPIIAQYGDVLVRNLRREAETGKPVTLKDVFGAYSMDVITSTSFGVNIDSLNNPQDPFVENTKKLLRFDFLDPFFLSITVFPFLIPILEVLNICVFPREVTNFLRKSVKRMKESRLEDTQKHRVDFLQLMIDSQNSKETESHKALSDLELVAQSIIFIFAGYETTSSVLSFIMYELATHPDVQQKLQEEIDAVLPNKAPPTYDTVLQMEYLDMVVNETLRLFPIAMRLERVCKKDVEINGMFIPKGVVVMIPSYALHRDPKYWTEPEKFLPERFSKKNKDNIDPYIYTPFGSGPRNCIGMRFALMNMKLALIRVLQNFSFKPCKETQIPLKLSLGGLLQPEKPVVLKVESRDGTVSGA

Turning to `CS(=O)(=O)CCNCc1ccc(-c2ccc3ncnc(Nc4ccc(O)c(Cl)c4)c3c2)o1`, the Drug metabolism entry in data set [1], in data set [2] and in data set [4] was “metabolite_detected” in each case. Further, the Ratio in data set [3] amounted to 0.5.
As for `CS(=O)(=O)CCN(O)Cc1ccc(-c2ccc3ncnc(Nc4ccc(OCc5cccc(F)c5)c(Cl)c4)c3c2)o1`, the Drug metabolism result in data set [1], in data set [2] and in data set [4] was “metabolite_detected” each time. Besides, the Ratio in data set [3] was 1.14.
As to `O/N=C/c1ccc(-c2ccc3ncnc(Nc4ccc(OCc5cccc(F)c5)c(Cl)c4)c3c2)o1`, the Drug metabolism result in data set [1], in data set [2] and in data set [4] was “metabolite_detected” throughout. Moreover, the Ratio in data set [3] was found to be 1.18.
Turning to `NCc1ccc(-c2ccc3ncnc(Nc4ccc(OCc5cccc(F)c5)c(Cl)c4)c3c2)o1`, the Drug metabolism result in data set [1], in data set [2] and in data set [4] was “metabolite_detected” each time. The Ratio in data set [3] worked out at 0.97.
